Assay [1] can be described thus: Antitumor activity against human Panc89 cells assessed as reduction of viability at 10 ug/ml. Type of assay: functional. A digest of the protocol: (§1)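 Viability was measured in the pancreatic tumor lines Colo357 and Panc89 and the colon tumor line HT29, with compound present at a final concentration of 10 µg/mL. The read-out is percent reduction in cell viability.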

The subject of another assay is HT-29. Nature of the assay: Antitumor activity against human HT29 cells assessed as reduction of viability at 10 ug/ml. The class given is functional. A digest of the protocol:
as §1

In another assay the test system is Escherichia coli. Nature of the assay: Antimicrobial activity against Escherichia coli. Type of assay: functional, organism-based.
In a further assay the test system is Pseudomonas fluorescens. Nature of the assay: Antimicrobial activity against Pseudomonas fluorescens. Type of assay: functional, organism-based.
The subject of another assay is Nakaseomyces glabratus. Nature of the assay: Antimicrobial activity against Candida glabrata. The class given is functional, organism-based.
The test system of the next assay is COLO357. Nature of the assay: Antitumor activity against human Colo357 cells assessed as reduction of viability at 10 ug/ml. Type of assay: functional. The method in brief:
as §1

These results are taken from ChEMBL document CHEMBL1157382, “Scopularides A and B, cyclodepsipeptides from a marine sponge-derived fungus, Scopulariopsis brevicaulis” (2008).

Activity calls are given as the source filed them. The calls are words filed in the database; no cut-off is given here.

Turning to `CCCCC(C)[C@@H]1CC(=O)NCC(=O)N[C@@H](C(C)C)C(=O)N[C@H](CC(C)C)C(=O)N[C@@H](C)C(=O)N[C@@H](Cc2ccccc2)C(=O)O1` (some centres not stated) [SCOPULARIDE B], the Activity is 49% in assay [1], 24% in the assay with HT-29 and 26% in the assay with COLO357. Also, the result in the assay with Escherichia coli, with Pseudomonas fluorescens and in the assay with Nakaseomyces glabratus was inactive.

As for `CCCCCCC(C)[C@@H]1CC(=O)NCC(=O)N[C@@H](C(C)C)C(=O)N[C@H](CC(C)C)C(=O)N[C@@H](C)C(=O)N[C@@H](Cc2ccccc2)C(=O)O1` (some centres not stated) [SCOPULARIDE A], the Activity is 42% in assay [1], 37% with HT-29 and 36% with COLO357. The outcome with Escherichia coli, in the assay with Pseudomonas fluorescens and with Nakaseomyces glabratus was inactive.
